The source of these data is ChEMBL document CHEMBL3856222, “Design, structure activity relationship, cytotoxicity and evaluation of antioxidant activity of curcumin derivatives/analogues” (Eur J Med Chem, 2016).

For orientation: IC50 means the concentration that inhibits the measured activity by half.

Test [1] is described as follows: Cytotoxicity against human HeLa cells assessed as decrease in cell viability after 48 hrs by MTT assay. In kind it is functional, cell-based. In a few lines: (§1)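 Cells seeded at 2 x 10^3 per well in MEM with 10% FBS and left to attach for 24 h. Exposed 48 h to 5, 10, 20, 50, 100 and 200 µM (printed µM/mL). Controls got medium with 0.2% DMSO. Duplicate treatments. After PBS wash, MTT (stock 1 mg/mL) added for 4 h at 37 °C. Formazan dissolved in DMSO and OD read at 590 nm.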

The nature of test [2]: Antioxidant activity assessed as nitric oxide radical scavenging activity at 20 uM incubated in dark for 20 mins relative to control. In kind it is functional.
The nature of test [3]: Cytotoxicity against human HCT116 cells assessed as decrease in cell viability after 48 hrs by MTT assay. In kind it is functional, cell-based. The note with it: HCT-116, 48 h. In a few lines: as §1
Test [4] in a line: Antioxidant activity assessed as DPPH free radical scavenging activity at 50 uM incubated in dark for 20 mins relative to control. In kind it is functional. In a few lines: (§2)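 Compounds dissolved in DMSO and diluted in 100 mM Tris–HCl (pH 7.4). DPPH (0.1 mM in methanol) added with vigorous shaking, then held in the dark at room temperature for 20 min. Absorbance read at 517 nm with DMSO baseline correction. Compound-free control prepared the same way. Run in triplicate.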
(The DPPH test is a chemical assay of radical scavenging.)

Test [5] is described as follows: Antioxidant activity assessed as DPPH free radical scavenging activity at 2 uM incubated in dark for 20 mins relative to control. In kind it is functional. In a few lines:
as §2

A short description of test [6]: Antioxidant activity assessed as nitric oxide radical scavenging activity at 50 uM incubated in dark for 20 mins relative to control. In kind it is functional.
Test [7] is described as follows: Antioxidant activity assessed as DPPH free radical scavenging activity at 10 uM incubated in dark for 20 mins relative to control. In kind it is functional. In a few lines: as §2
Test [8] in a line: Antioxidant activity assessed as DPPH free radical scavenging activity at 20 uM incubated in dark for 20 mins relative to control. In kind it is functional. Put shortly:
as §2

A short description of test [9]: Antioxidant activity assessed as nitric oxide radical scavenging activity at 10 uM incubated in dark for 20 mins relative to control. In kind it is functional.
The nature of test [10]: Cytotoxicity against human QG56 cells assessed as decrease in cell viability after 48 hrs by MTT assay. In kind it is functional, cell-based. The note with it: QG-56, 48 h. Put shortly:
as §1
Background: Tetrazolium assays rely on reduction of a dye to a coloured formazan, in cell work by metabolically active cells.

Test [11] in a line: Antioxidant activity assessed as nitric oxide radical scavenging activity at 2 uM incubated in dark for 20 mins relative to control. In kind it is functional.

SMILES strings stand for the structures. Where a name gives a salt, the structure may show the parent alone.

Turning to `COc1cc(/C=C/C(=O)C2=C(/C=C/c3ccc(O)c(OC)c3)NC(=O)NC2c2ccc(C)cc2)ccc1O` (stereo not drawn), the IC50 in test [1] is 100 µM; in test [3], 12.5 µM; in test [10], 100 µM. Besides, the Activity in test [2] turned out to be 36.3%; in test [4], 46%; in test [5], 17.2%; in test [6] it was 52.2%; in test [7], 29.9%; in test [8], 38.2%. For the same molecule, the Activity in test [9] was found to be 23.9%; in [11], 15.5%.

On to `COc1cccc2c1C(=O)c1c(O)c3c(c(O)c1C2=O)C[C@@](O)(C(=O)CO)C[C@@H]3O[C@H]1C[C@H](N)[C@H](O)[C@H](C)O1` [DOXORUBICIN HYDROCHLORIDE], for which the IC50 in test [1] was found to be 2.5 µM; in test [3], 5 µM; in test [10] it was 2.5 µM.

On to `COc1cc(/C=C/C(=O)C2=C(/C=C/c3ccc(O)c(OC)c3)NC(=S)NC2c2ccccc2O)ccc1O` (stereo not drawn), for which the IC50 came out at 25 µM in [1], 100 µM in test [3] and 50 µM in [10]. For the same molecule, the Activity in test [2] stood at 79.9%; in [4], 86.3%; in test [5], 25%; in test [6], 88.5%; in test [7], 60.2%; in test [8], 72.3%. For the same molecule, the Activity amounted to 70.8% in [9] and 34% in test [11].

As for `COc1cc(/C=C/C(=O)C2=C(/C=C/c3ccc(O)c(OC)c3)NC(=O)NC2c2cccc([N+](=O)[O-])c2)ccc1O` (stereo not drawn), the IC50 in test [1] was 100 µM; in test [3], 50 µM; in test [10] it was 25 µM. Further, the Activity in test [2] was 33%; in test [4] it was 71%; in test [5] it was 17%; in test [6], 48%; in test [7], 51.2%; in test [8], 66.3%. For the same molecule, the Activity in test [9] was 19.9%; in test [11], 10.2%.

As for `COc1cc(/C=C/C(=O)C2=C(/C=C/c3ccc(O)c(OC)c3)NC(=O)NC2c2ccc(O)cc2)ccc1O` (stereo not drawn), the IC50 in test [1] came out at 25 µM; in test [3], 100 µM; in test [10], 50 µM. Besides, the Activity was determined as 80.1% in test [2]; 90.3% in [4]; 25% in test [5]; 86.2% in test [6]; 75% in test [7]; 84.6% in test [8]. Further, the values for the Activity in test [9] and in [11] were 72% and 33.3%, respectively.

Regarding `COc1cc(/C=C/C(=O)C2=C(/C=C/c3ccc(O)c(OC)c3)NC(=O)NC2c2ccccc2Cl)ccc1O` (stereo not drawn), the IC50 is 100 µM in test [1], 50 µM in [3] and 100 µM in test [10]. For the same molecule, the Activity turned out to be 38.7% in test [2]; 55.5% in test [4]; 20.2% in [5]; 56% in test [6]; 40% in test [7]; 46% in test [8]. The Activity in [9] is 23%; in [11], 16.6%.

Consider `COc1cc(/C=C/C(=O)C2=C(/C=C/c3ccc(O)c(OC)c3)NC(=S)NC2c2c(Cl)cccc2Cl)ccc1O` (stereo not drawn), for which the IC50 was 100 µM in [1], 50 µM in [3] and 100 µM in [10]. Besides, the Activity worked out at 33.9% in [2]; 50.2% in test [4]; 17.7% in test [5]; 50% in test [6]; 29% in [7]; 43.2% in test [8]. The Activity was determined as 20.2% in [9] and 15% in test [11].

Turning to `COc1cc(/C=C/C(=O)C2=C(/C=C/c3ccc(O)c(OC)c3)NC(=S)NC2c2ccc(N(C)C)cc2)ccc1O` (stereo not drawn), the IC50 in [1] stood at 12.5 µM; in [3] it was 12.5 µM; in test [10], 25 µM. The Activity in test [2] was determined as 72.1%; in test [4], 89.5%; in test [5] it was 30.2%; in test [6], 84%; in [7], 72%; in test [8], 83%. The Activity came to 59% in test [9] and 32.3% in [11].

On to `COc1cc(/C=C/C(=O)CC(=O)/C=C/c2ccc(O)c(OC)c2)ccc1O` [CURCUMIN], for which the IC50 in [1] worked out at 50 µM; in test [3] it was 50 µM; in test [10], 100 µM. For the same molecule, the Activity in test [2] stood at 36.5%; in test [4], 50.2%; in [5], 6%; in test [6], 59.9%; in test [7], 33.2%; in test [8], 42.2%. Further, the Activity in [9] worked out at 22.2%; in [11], 12.2%.

On to `COc1cc(/C=C/C(=O)C2=C(/C=C/c3ccc(O)c(OC)c3)NC(=O)NC2c2ccccc2)ccc1O` (stereo not drawn), for which the IC50 in test [1] was determined as 100 µM; in test [3], 25 µM; in test [10] it was 50 µM. Also, the Activity came out at 31% in [2]; 40.2% in [4]; 15.2% in [5]; 50.2% in [6]; 26.4% in test [7]; 38.2% in test [8]. Besides, the values for the Activity in [9] and in [11] were 20% and 10.5%, respectively.

For the molecule `COc1cc(/C=C/C(=O)C2=C(/C=C/c3ccc(O)c(OC)c3)NC(=S)NC2c2ccc(C)cc2)ccc1O` (stereo not drawn), the IC50 in test [1] stood at 25 µM; in test [3], 50 µM; in [10], 12.5 µM. The Activity in test [2] is 30%; in test [4], 62%; in test [5], 15.5%; in test [6], 41%; in test [7], 43.2%; in test [8] it was 51%. The Activity in [9] is 19.9%; in test [11], 10.2%.

`COc1cc(/C=C/C(=O)C2=C(/C=C/c3ccc(O)c(OC)c3)NC(=S)NC2c2ccccc2Cl)ccc1O` (stereo not drawn): the IC50 in [1] amounted to 50 µM; in test [3], 100 µM; in test [10] it was 50 µM. Also, the Activity in [2] was 39.2%; in [4], 60%; in test [5] it was 16.2%; in [6], 55.6%; in test [7], 43.2%; in [8], 56.6%. The Activity was 21.2% in test [9] and 15.5% in [11].

As for `COc1cc(/C=C/C(=O)C2=C(/C=C/c3ccc(O)c(OC)c3)NC(=O)NC2c2ccccc2O)ccc1O` (stereo not drawn), the values for the IC50 in test [1], in [3] and in test [10] were 50 µM, 100 µM and 100 µM, respectively. In addition, the Activity in test [2] worked out at 80.9%; in test [4], 88.9%; in [5], 33.6%; in [6], 88%; in test [7], 73.6%; in [8], 81%. Also, the Activity in test [9] stood at 71%; in test [11], 29.9%.

As for `COc1cc(/C=C/C(=O)C2=C(/C=C/c3ccc(O)c(OC)c3)NC(=O)NC2c2c(Cl)cccc2Cl)ccc1O` (stereo not drawn), the IC50 stood at 25 µM in test [1], 50 µM in test [3] and 100 µM in test [10]. Moreover, the Activity is 33% in [2]; 43.2% in test [4]; 11.2% in [5]; 44.2% in test [6]; 19.2% in [7]; 31.9% in test [8]. Further, the Activity in test [9] came to 20%; in [11] it was 11.2%.

Turning to `COc1cc(/C=C/C(=O)C2=C(/C=C/c3ccc(O)c(OC)c3)NC(=S)NC2c2ccccc2)ccc1O` (stereo not drawn), the IC50 in [1] was determined as 25 µM; in test [3], 100 µM; in test [10], 100 µM. Moreover, the Activity was 36.6% in test [2]; 48% in [4]; 15.5% in test [5]; 50.4% in test [6]; 26.5% in test [7]; 38% in test [8]. For the same molecule, the Activity in test [9] turned out to be 22%; in [11], 16.6%.

As to `COc1cc(/C=C/C(=O)C2=C(/C=C/c3ccc(O)c(OC)c3)NC(=O)NC2c2ccc(N(C)C)cc2)ccc1O` (stereo not drawn), the results for the IC50 in [1], in test [3] and in test [10] were 25 µM, 12.5 µM and 12.5 µM, respectively. Further, the Activity was 82.2% in test [2]; 56% in test [4]; 17.9% in test [5]; 89.2% in test [6]; 37.6% in [7]; 48% in [8]. Moreover, the Activity in test [9] worked out at 69.9%; in test [11], 28.2%.
